How the values were obtained:
[1] = tested on: HeLa; experiment: Cytotoxicity against human HeLa cells; type: functional, cell-based
[2] = tested on: MCF7; experiment: Cytotoxicity against human MCF7 cells by MTT method; type: functional; settings: MCF7, read-out: ED50
[3] = tested on: HeLa; experiment: Cytotoxicity against human HeLa cells by MTT method; type: functional; settings: read-out: ED50
[4] = tested on: HEp-2; experiment: Cytotoxicity against human Hep2 cells by MTT method; type: functional; settings: HEp-2, read-out: ED50
[5] = Cytotoxicity against human Doay cells; type: functional, cell-based
[6] = Cytotoxicity against human Doay cells by MTT method; type: functional; settings: read-out: ED50
[7] = tested on: HEp-2; experiment: Cytotoxicity against human Hep2 cells; type: functional, cell-based
[8] = tested on: RAW264.7; experiment: Reduction of LPS-induced iNOS expression in mouse Raw264.7 cells at 10 uM preincubated for 5 mins before LPS challenge relative to control; type: functional; set-up: scale not given: the % may be the effect or the level left
How it was run: (§1)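 RAW 264.7 murine macrophages grown in DMEM with 10% heat-inactivated FBS at 37 °C, 5% CO2, plated at 3 × 10^6 cells per 60 mm dish. Compound added 5 min before LPS (0.01 µg/mL), then 16 h incubation. Lysates were analysed by Western blot against iNOS and COX-2 (1:1000), with β-actin as loading control and ECL detection. Band IOD was expressed relative to the LPS-only control; one-way ANOVA with Student-Newman-Keuls test.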

[9] = tested on: RAW264.7; experiment: Reduction of LPS-induced COX2 expression in mouse Raw264.7 cells at 10 uM preincubated for 5 mins before LPS challenge relative to control; type: functional; set-up: scale not given: the % may be the effect or the level left; how it was run: as §1
[10] = tested on: MCF7; experiment: Cytotoxicity against human MCF7 cells; type: functional, cell-based

C=C1C(=O)O[C@]2(C)CC[C@@H]1C[C@H](OC(C)=O)[C@@]1(C)CC[C@H](O1)C(=C)CC[C@H]2OC(C)=O [GRANOSOLIDE B]
IC50 [1]: > 20 µg/mL
EC50 [2]: > 20 µg/mL
EC50 [3]: > 20 µg/mL
EC50 [4]: > 20 µg/mL
IC50 [5]: > 20 µg/mL
EC50 [6]: > 20 µg/mL
IC50 [7]: > 20 µg/mL

C=C1C(=O)O[C@]2(C)CC[C@@H]1C[C@H](O)[C@@]1(C)CC[C@H](O1)[C@](C)(O)CC[C@H]2OC(C)=O [QUERCIFORMOLIDE B]
IC50 [1]: > 20 µg/mL
EC50 [2]: > 20 µg/mL
EC50 [3]: > 20 µg/mL
EC50 [4]: > 20 µg/mL
IC50 [5]: > 20 µg/mL
EC50 [6]: > 20 µg/mL
IC50 [7]: > 20 µg/mL

C=C1C(=O)O[C@]2(C)CC[C@@H]1C[C@H](O)[C@@]1(C)CC[C@H](O1)[C@](C)(O)CC[C@H]2O [QUERCIFORMOLIDE D]
IC50 [1]: > 20 µg/mL
EC50 [2]: > 20 µg/mL
EC50 [3]: > 20 µg/mL
EC50 [4]: > 20 µg/mL
IC50 [5]: > 20 µg/mL
EC50 [6]: > 20 µg/mL
IC50 [7]: > 20 µg/mL

C=C1C(=O)O[C@]2(C)CC[C@@H]1C[C@H](O)[C@@]1(C)CC[C@H](O1)C(=C)CC[C@H]2OC(C)=O [GRANOSOLIDE A]
IC50 [1]: > 20 µg/mL
EC50 [2]: > 20 µg/mL
EC50 [3]: > 20 µg/mL
EC50 [4]: > 20 µg/mL
IC50 [5]: > 20 µg/mL
EC50 [6]: > 20 µg/mL
IC50 [7]: > 20 µg/mL

C=C1C(=O)O[C@]2(C)CC[C@@H]1C[C@H](OC(C)=O)[C@@]1(C)CC[C@H](O1)[C@](C)(O)CCC2=O
Activity [8]: 20.3%
IC50 [1]: > 20 µg/mL
EC50 [2]: > 20 µg/mL
EC50 [3]: > 20 µg/mL
EC50 [4]: > 20 µg/mL
IC50 [5]: > 20 µg/mL
EC50 [6]: > 20 µg/mL
Activity [9]: 14%
IC50 [7]: > 20 µg/mL

C=C1C(=O)O[C@]2(C)CC[C@@H]1C[C@H](OC(C)=O)[C@@]1(C)CC[C@H](O1)[C@](C)(O)CC[C@H]2OC(C)=O [QUERCIFORMOLIDE C]
Activity [8]: 23.7%
IC50 [1]: > 20 µg/mL
EC50 [2]: > 20 µg/mL
EC50 [3]: > 20 µg/mL
EC50 [4]: > 20 µg/mL
IC50 [5]: > 20 µg/mL
EC50 [6]: > 20 µg/mL
IC50 [7]: > 20 µg/mL

C=C1C(=O)O[C@]2(C)CC[C@@H]1C[C@H](O)[C@@]1(C)CC[C@H](O1)[C@](C)(O)CCC2=O
IC50 [1]: > 20 µg/mL
EC50 [2]: > 20 µg/mL
EC50 [3]: > 20 µg/mL
EC50 [4]: > 20 µg/mL
IC50 [5]: > 20 µg/mL
EC50 [6]: > 20 µg/mL
Activity [9]: 17.4%
IC50 [7]: > 20 µg/mL

C=C1C(=O)O[C@]2(C)CC[C@@H]1C[C@H](O)[C@@]1(C)CC[C@H](OC(C)=O)[C@@](C)(CCC2=O)O1 [QUERCIFORMOLIDE A]
IC50 [1]: > 20 µg/mL
EC50 [2]: > 20 µg/mL
EC50 [3]: > 20 µg/mL
EC50 [4]: > 20 µg/mL
IC50 [5]: > 20 µg/mL
EC50 [6]: > 20 µg/mL
IC50 [10]: > 20 µg/mL
IC50 [7]: > 20 µg/mL

From ChEMBL document CHEMBL1140187, “Anti-inflammatory cembranoids from the soft corals Sinularia querciformis and Sinularia granosa” (J Nat Prod, 2008)
